Results taken from ChEMBL document CHEMBL3992509, “Discovery of a Highly Potent, Selective, and Metabolically Stable Inhibitor of Receptor-Interacting Protein 1 (RIP1) for the Treatment of Systemic Inflammatory Response Syndrome” (J Med Chem, 2017).
Activity calls are given as the source filed them. The rule behind the calls is not given here.

Key:
[1] = tested on: Brain; test: Drug uptake in C57BL/6J mouse brain at 20 mg/kg, iv after 2 hrs by LC-MS/MS analysis; format: ADME, organism-based; conditions: in vivo
[2] = tested on: Mus musculus; test: Protection against TNFalpha-induced mortality in ip dosed C57BL/6J mouse assessed as increase in survival rate administered as single dose 17 mins before TNFalpha injection measured every 30 mins up to 60 hrs post TNFalpha injection; format: functional, organism-based
Summary of the method: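 C57BL/6 mice, 6-8 weeks, ~20 g, randomized (n = 6~10). Given 5.5 μg mTNFα (~0.25 mg/kg) IV in endotoxin-free PBS, 0.2 mL. Compound IP 17 min before TNFα: either once at 6 mg/kg or […], 1, 3 mg/kg then every 12 h; vehicle controls. Survival checked every 30 min to 60 h.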

[3] = Apparent permeability from basolateral to apical side in MDCK cells harboring MDR1; format: ADME, cell-based, Canis lupus familiaris; conditions: dog
Summary of the method: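 Permeability measured in MDCK-MDR1 cell monolayers in both directions, apical-to-basolateral and basolateral-to-apical; efflux ratio derived from the two Papp values.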

[4] = target: T1, Cytochrome P450 1A2 (Homo sapiens, UniProt P05177); test: Inhibition of CYP1A2 (unknown origin); format: ADME
T1 sequence (P05177 whole entry): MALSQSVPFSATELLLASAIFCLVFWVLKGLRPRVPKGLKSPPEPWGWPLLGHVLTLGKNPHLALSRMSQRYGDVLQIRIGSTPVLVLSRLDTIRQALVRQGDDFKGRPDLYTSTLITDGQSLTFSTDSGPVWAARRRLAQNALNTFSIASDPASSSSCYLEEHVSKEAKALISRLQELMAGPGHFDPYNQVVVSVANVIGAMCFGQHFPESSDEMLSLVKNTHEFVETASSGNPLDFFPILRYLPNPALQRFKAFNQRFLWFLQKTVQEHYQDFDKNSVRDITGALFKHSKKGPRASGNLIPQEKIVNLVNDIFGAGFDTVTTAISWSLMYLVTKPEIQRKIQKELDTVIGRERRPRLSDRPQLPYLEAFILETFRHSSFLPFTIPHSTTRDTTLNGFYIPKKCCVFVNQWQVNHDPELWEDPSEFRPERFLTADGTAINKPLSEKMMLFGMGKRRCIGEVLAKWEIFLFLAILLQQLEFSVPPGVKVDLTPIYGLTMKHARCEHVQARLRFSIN

[5] = tested on: Mus musculus; test: (§1) Protection against TNFalpha-induced thymus damage in C57BL/6J mouse assessed as reduction in macrophages infiltration at 0.3 to 3 mg/kg, ip pretreated for 17 mins followed by TNFalpha injection and subsequent compound treatment once in every 12 hrs measured 24 hrs post TNFalpha injection by hematoxylin and eosin staining based assay; format: functional, organism-based
Summary of the method: (§2)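 Mice given mTNFα IV; compound 0.3, 1, 3 mg/kg IP 17 min before and every 12 h. Killed 24 h post-TNFα. Organs fixed 24 h in 10% neutral buffered formalin, paraffin-embedded, 5-μm sections, H&E stained; ×200, at least three mice each.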

[6] = tested on: Mus musculus; test: as §1, with “spleen” for “thymus”; format: functional, organism-based; summary of the method: as §2
[7] = tested on: Mus musculus; test: Protection against TNFalpha-induced myocardium damage in C57BL/6J mouse at 0.3 to 3 mg/kg, ip pretreated for 17 mins followed by TNFalpha injection and subsequent compound treatment once in every 12 hrs measured 24 hrs post TNFalpha injection by hematoxylin and eosin staining based assay; format: functional, organism-based; summary of the method: as §2
[8] = target: T2, Receptor-interacting serine/threonine-protein kinase 1 (Homo sapiens, UniProt Q13546); test: Inhibition of RIP1 (unknown origin) using MBP as substrate preincubated for 15 mins followed by MBP/ATP mixture addition measured after 90 mins by ADP-Glo kinase assay
T2 sequence (Q13546 whole entry): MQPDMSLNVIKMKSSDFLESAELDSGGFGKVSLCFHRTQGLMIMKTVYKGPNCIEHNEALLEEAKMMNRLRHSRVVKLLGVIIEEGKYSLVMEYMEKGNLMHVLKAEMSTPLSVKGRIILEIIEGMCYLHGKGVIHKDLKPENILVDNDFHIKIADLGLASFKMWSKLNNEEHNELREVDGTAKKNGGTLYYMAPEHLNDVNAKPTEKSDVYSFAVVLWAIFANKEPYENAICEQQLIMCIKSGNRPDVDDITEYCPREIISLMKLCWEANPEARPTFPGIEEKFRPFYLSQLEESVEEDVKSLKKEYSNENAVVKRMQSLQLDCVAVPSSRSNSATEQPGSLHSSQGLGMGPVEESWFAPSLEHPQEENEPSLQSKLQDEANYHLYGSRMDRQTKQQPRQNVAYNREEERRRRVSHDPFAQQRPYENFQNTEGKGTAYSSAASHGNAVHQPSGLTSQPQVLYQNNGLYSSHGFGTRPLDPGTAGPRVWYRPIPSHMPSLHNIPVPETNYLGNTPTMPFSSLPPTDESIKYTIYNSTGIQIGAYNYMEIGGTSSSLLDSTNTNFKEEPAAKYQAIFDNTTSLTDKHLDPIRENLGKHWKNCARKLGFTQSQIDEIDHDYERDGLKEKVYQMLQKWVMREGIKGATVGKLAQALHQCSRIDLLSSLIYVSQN
Summary of the method: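 Recombinant RIP1 pre-incubated 15 min with compound or DMSO in 25 mM HEPES pH 7.2, 20 mM MgCl2, 12.5 mM MnCl2, 5 mM EGTA, 2 mM EDTA, 12.5 mM β-glycerol phosphate, 2 mM DTT. Reaction started with ATP (50 μM final) and MBP (20 μM final), run 90 min at room temperature. ADP-Glo luminescence read-out.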

[9] = Efflux ratio of apparent permeability in MDCK cells harboring MDR1; format: ADME, cell-based, Canis lupus familiaris; conditions: dog
[10] = tested on: Mus musculus; test: Protection against TNFalpha-induced multiorgan damage in C57BL/6J mouse assessed as serum creatinine level at 0.3 to 3 mg/kg, ip pretreated for 17 mins followed by TNFalpha injection and subsequent compound treatment once in every 12 hrs measured 24 hrs post TNFalpha injection; format: functional, organism-based
Summary of the method: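 C57BL/6 mice given 4 μg mTNFα (~0.18 mg/kg) IV. Compound 0.3, 1, 3 mg/kg IP 17 min before and then every 12 h; vehicle controls. Blood taken 12 h and 24 h after TNFα. Assays: IL-6 and IL-1β; serum LDH, CK, AST, creatinine, BUN, amylase.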

[11] = tested on: Mus musculus; test: Toxicity in C57BL/6J mouse assessed as injury at 50 mg/kg administered once in every 3 hrs for 24 hrs; format: organism-based; conditions: in vivo
Summary of the method: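 Mice dosed 50 mg/kg every 3 h for 24 h and examined for injury.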

[12] = tested on: Mus musculus; test: as §1, with “spleen” for “thymus”, “immune cell” for “macrophages”; format: functional, organism-based; summary of the method: as §2
[13] = tested on: Mus musculus; test: Protection against TNFalpha-induced mortality in C57BL/6J mouse assessed as survival rate at 6 mg/kg, ip administered as single dose 17 mins before TNFalpha injection measured every 30 mins up to 60 hrs post TNFalpha injection (reference value: 50%); format: functional
[14] = target: Cytochrome P450 3A4 (Homo sapiens, UniProt P08684); test: Inhibition of CYP3A4 (unknown origin); format: ADME
Cytochrome P450 3A4, sequence (P08684 whole entry): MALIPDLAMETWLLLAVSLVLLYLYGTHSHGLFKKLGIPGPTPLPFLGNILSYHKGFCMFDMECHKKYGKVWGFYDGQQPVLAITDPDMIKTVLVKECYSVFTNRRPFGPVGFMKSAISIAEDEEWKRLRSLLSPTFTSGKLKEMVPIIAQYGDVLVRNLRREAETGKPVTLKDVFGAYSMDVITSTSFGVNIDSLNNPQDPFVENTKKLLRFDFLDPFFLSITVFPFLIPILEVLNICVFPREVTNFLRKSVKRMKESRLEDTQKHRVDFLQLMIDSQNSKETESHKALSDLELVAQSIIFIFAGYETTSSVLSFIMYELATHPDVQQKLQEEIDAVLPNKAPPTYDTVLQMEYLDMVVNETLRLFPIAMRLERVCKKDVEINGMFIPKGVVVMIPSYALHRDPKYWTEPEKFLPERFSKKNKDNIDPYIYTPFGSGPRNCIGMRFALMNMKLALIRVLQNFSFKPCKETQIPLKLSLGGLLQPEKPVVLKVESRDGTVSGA

[15] = target: T3, Receptor-interacting serine/threonine-protein kinase 1 (Homo sapiens) (UniProt Q13546); test: Inhibition of TNFalpha/z-VAD-FMK-induced RIP1 phosphorylation in human HT-29 cells by Western blot method; format: cell-based
T3 sequence (whole entry): T2 sequence (Q13546 whole entry)

## CCC(C)(C)C(=O)N(O)Cc1ccccc1
[1]
  Drug uptake: Active
[2]
  Activity: Dose-dependent effect
[3]
  Papp B→A: > 30 ×10⁻⁶ cm/s
[4]
  IC50: > 50000 nM
[5]
  Activity: Active
[6]
  Activity: Active
[7]
  Activity: Active
[8]
  IC50: 13 nM
[9]
  efflux ratio: 0.87
[10]
  Activity: Active
[11]
  Activity: Non-Toxic
[12]
  Activity: Active
[13]
  survival at 6 mg/kg: 100%
[14]
  IC50: > 3500 nM
[15]
  inhibition: Active
